System: U2OS
Experiment: Multiplex assay against U2OS
Assay type: toxicity, cell-based
Details: human
Method in brief: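 Compound was added to live cells that had been stained at seeding with Hoechst33342, BioTracker Green Microtubule Cytoskeleton Dye, MitoTracker Red and Annexin V Alexa Fluor 680, and imaging followed on a CQ1 microscope at 37°C and 5% CO2. CellPathfinder machine-learning gating divided cells into Hoechst high-intensity objects or normal cells, normal cells into healthy, pyknosed or fragmented nuclei, and pyknosed cells into mitotic or apoptotic. Tubulin, mitochondrial-mass and membrane-permeability phenotypes are per cents of healthy-nucleus cells.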

[1] = 12 h, 1 µM, compound concentration 1 uM, replicate 1
[2] = 12 h, 1 µM, compound concentration 1 uM, replicate 2
[3] = 12 h, 10 µM, compound concentration 10 uM, replicate 1
[4] = 12 h, 10 µM, compound concentration 10 uM, replicate 2
[5] = 24 h, 1 µM, compound concentration 1 uM, replicate 1
[6] = 24 h, 1 µM, compound concentration 1 uM, replicate 2
[7] = 24 h, 10 µM, compound concentration 10 uM, replicate 1
[8] = 24 h, 10 µM, compound concentration 10 uM, replicate 2
[9] = 48 h, 1 µM, compound concentration 1 uM, replicate 1
[10] = 48 h, 1 µM, compound concentration 1 uM, replicate 2
[11] = 48 h, 10 µM, compound concentration 10 uM, replicate 1
[12] = 48 h, 10 µM, compound concentration 10 uM, replicate 2

## CC[C@H]1OC(=O)[C@H](C)[C@@H](O[C@H]2C[C@@](C)(OC)[C@@H](O)[C@H](C)O2)[C@H](C)[C@@H](O[C@@H]2O[C@H](C)C[C@H](N(C)C)[C@H]2O)[C@@]2(C)CC(C)=C(O2)[C@H](C)[C@@H](O)[C@]1(C)O
[1]
  Population Apoptotic (%): 50%
  Population Fragmented Nuclei (%): 19%
  Population Healthy Nuclei (%): 63%
  Population Hoechst High Intensity Objects (%): 3%
  Population Membrane Permeable-Phenotype (%): 33%
  Population Mitochondria Different-Phenotype (%): 23%
  Population Mitotic Cells (%): 50%
  Population Normal (%): 96%
  Population Pyknosed Nuclei (%): 17%
  Population Tubulin-Different-Phenotype (%): 25%
  Total Cell Count: 226
[2]
  Population Apoptotic (%): 84%
  Population Fragmented Nuclei (%): 23%
  Population Healthy Nuclei (%): 62%
  Population Hoechst High Intensity Objects (%): 1%
  Population Membrane Permeable-Phenotype (%): 21%
  Population Mitochondria Different-Phenotype (%): 14%
  Population Mitotic Cells (%): 15%
  Population Normal (%): 98%
  Population Pyknosed Nuclei (%): 14%
  Population Tubulin-Different-Phenotype (%): 14%
  Total Cell Count: 91
[3]
  Population Apoptotic (%): 65%
  Population Fragmented Nuclei (%): 34%
  Population Healthy Nuclei (%): 40%
  Population Hoechst High Intensity Objects (%): 7%
  Population Membrane Permeable-Phenotype (%): 82%
  Population Mitochondria Different-Phenotype (%): 63%
  Population Mitotic Cells (%): 34%
  Population Normal (%): 92%
  Population Pyknosed Nuclei (%): 25%
  Population Tubulin-Different-Phenotype (%): 89%
  Total Cell Count: 223
[4]
  Population Apoptotic (%): 73%
  Population Fragmented Nuclei (%): 21%
  Population Healthy Nuclei (%): 47%
  Population Hoechst High Intensity Objects (%): 4%
  Population Membrane Permeable-Phenotype (%): 72%
  Population Mitochondria Different-Phenotype (%): 81%
  Population Mitotic Cells (%): 26%
  Population Normal (%): 95%
  Population Pyknosed Nuclei (%): 31%
  Population Tubulin-Different-Phenotype (%): 96%
  Total Cell Count: 128
[5]
  Population Apoptotic (%): 65%
  Population Fragmented Nuclei (%): 20%
  Population Healthy Nuclei (%): 63%
  Population Hoechst High Intensity Objects (%): 4%
  Population Membrane Permeable-Phenotype (%): 20%
  Population Mitochondria Different-Phenotype (%): 15%
  Population Mitotic Cells (%): 35%
  Population Normal (%): 95%
  Population Pyknosed Nuclei (%): 16%
  Population Tubulin-Different-Phenotype (%): 17%
  Total Cell Count: 256
[6]
  Population Apoptotic (%): 72%
  Population Fragmented Nuclei (%): 19%
  Population Healthy Nuclei (%): 64%
  Population Hoechst High Intensity Objects (%): 5%
  Population Membrane Permeable-Phenotype (%): 14%
  Population Mitochondria Different-Phenotype (%): 14%
  Population Mitotic Cells (%): 27%
  Population Normal (%): 94%
  Population Tubulin-Different-Phenotype (%): 10%
  Total Cell Count: 115
[7]
  Population Apoptotic (%): 67%
  Population Fragmented Nuclei (%): 33%
  Population Healthy Nuclei (%): 36%
  Population Hoechst High Intensity Objects (%): 5%
  Population Membrane Permeable-Phenotype (%): 56%
  Population Mitochondria Different-Phenotype (%): 65%
  Population Mitotic Cells (%): 32%
  Population Normal (%): 94%
  Population Pyknosed Nuclei (%): 29%
  Population Tubulin-Different-Phenotype (%): 76%
  Total Cell Count: 210
[8]
  Population Apoptotic (%): 82%
  Population Fragmented Nuclei (%): 24%
  Population Healthy Nuclei (%): 45%
  Population Hoechst High Intensity Objects (%): 4%
  Population Membrane Permeable-Phenotype (%): 75%
  Population Mitochondria Different-Phenotype (%): 86%
  Population Mitotic Cells (%): 17%
  Population Normal (%): 95%
  Population Pyknosed Nuclei (%): 30%
  Population Tubulin-Different-Phenotype (%): 88%
  Total Cell Count: 121
[9]
  Population Apoptotic (%): 67%
  Population Fragmented Nuclei (%): 19%
  Population Healthy Nuclei (%): 54%
  Population Hoechst High Intensity Objects (%): 9%
  Population Membrane Permeable-Phenotype (%): 13%
  Population Mitochondria Different-Phenotype (%): 8%
  Population Mitotic Cells (%): 32%
  Population Normal (%): 91%
  Population Pyknosed Nuclei (%): 26%
  Population Tubulin-Different-Phenotype (%): 11%
  Total Cell Count: 300
[10]
  Population Apoptotic (%): 78%
  Population Fragmented Nuclei (%): 32%
  Population Healthy Nuclei (%): 58%
  Population Hoechst High Intensity Objects (%): 2%
  Population Membrane Permeable-Phenotype (%): 12%
  Population Mitochondria Different-Phenotype (%): 12%
  Population Mitotic Cells (%): 21%
  Population Normal (%): 97%
  Population Pyknosed Nuclei (%): 9%
  Population Tubulin-Different-Phenotype (%): 7%
  Total Cell Count: 147
[11]
  Population Apoptotic (%): 85%
  Population Fragmented Nuclei (%): 37%
  Population Healthy Nuclei (%): 31%
  Population Hoechst High Intensity Objects (%): 7%
  Population Membrane Permeable-Phenotype (%): 58%
  Population Mitochondria Different-Phenotype (%): 55%
  Population Mitotic Cells (%): 14%
  Population Normal (%): 92%
  Population Pyknosed Nuclei (%): 31%
  Population Tubulin-Different-Phenotype (%): 63%
  Total Cell Count: 236
[12]
  Population Apoptotic (%): 83%
  Population Fragmented Nuclei (%): 20%
  Population Healthy Nuclei (%): 42%
  Population Hoechst High Intensity Objects (%): 9%
  Population Membrane Permeable-Phenotype (%): 62%
  Population Mitochondria Different-Phenotype (%): 81%
  Population Mitotic Cells (%): 16%
  Population Normal (%): 90%
  Population Pyknosed Nuclei (%): 36%
  Population Tubulin-Different-Phenotype (%): 88%
  Total Cell Count: 112

## CN1CCN(c2nc3cc(C(F)(F)F)ccc3n3cccc23)CC1.O=C(O)/C=C\C(=O)O.O=C(O)/C=C\C(=O)O
[1]
  Population Apoptotic (%): 77%
  Population Fragmented Nuclei (%): 17%
  Population Healthy Nuclei (%): 75%
  Population Hoechst High Intensity Objects (%): 1%
  Population Membrane Permeable-Phenotype (%): 4%
  Population Mitochondria Different-Phenotype (%): 0%
  Population Mitotic Cells (%): 22%
  Population Normal (%): 98%
  Population Pyknosed Nuclei (%): 6%
  Population Tubulin-Different-Phenotype (%): 1%
  Total Cell Count: 266
[2]
  Population Apoptotic (%): 100%
  Population Fragmented Nuclei (%): 18%
  Population Healthy Nuclei (%): 73%
  Population Hoechst High Intensity Objects (%): 0%
  Population Membrane Permeable-Phenotype (%): 8%
  Population Mitochondria Different-Phenotype (%): 2%
  Population Mitotic Cells (%): 0%
  Population Normal (%): 99%
  Population Pyknosed Nuclei (%): 8%
  Population Tubulin-Different-Phenotype (%): 3%
  Total Cell Count: 111
[3]
  Population Apoptotic (%): 66%
  Population Fragmented Nuclei (%): 31%
  Population Healthy Nuclei (%): 53%
  Population Hoechst High Intensity Objects (%): 1%
  Population Membrane Permeable-Phenotype (%): 18%
  Population Mitochondria Different-Phenotype (%): 45%
  Population Mitotic Cells (%): 33%
  Population Normal (%): 98%
  Population Pyknosed Nuclei (%): 15%
  Population Tubulin-Different-Phenotype (%): 19%
  Total Cell Count: 218
[4]
  Population Apoptotic (%): 88%
  Population Fragmented Nuclei (%): 25%
  Population Healthy Nuclei (%): 68%
  Population Hoechst High Intensity Objects (%): 2%
  Population Membrane Permeable-Phenotype (%): 13%
  Population Mitochondria Different-Phenotype (%): 41%
  Population Mitotic Cells (%): 11%
  Population Normal (%): 97%
  Population Pyknosed Nuclei (%): 6%
  Population Tubulin-Different-Phenotype (%): 21%
  Total Cell Count: 135
[5]
  Population Apoptotic (%): 85%
  Population Fragmented Nuclei (%): 17%
  Population Healthy Nuclei (%): 73%
  Population Hoechst High Intensity Objects (%): 2%
  Population Membrane Permeable-Phenotype (%): 5%
  Population Mitochondria Different-Phenotype (%): 1%
  Population Mitotic Cells (%): 14%
  Population Normal (%): 97%
  Population Pyknosed Nuclei (%): 9%
  Population Tubulin-Different-Phenotype (%): 3%
  Total Cell Count: 300
[6]
  Population Apoptotic (%): 92%
  Population Fragmented Nuclei (%): 13%
  Population Healthy Nuclei (%): 77%
  Population Hoechst High Intensity Objects (%): 0%
  Population Membrane Permeable-Phenotype (%): 8%
  Population Mitochondria Different-Phenotype (%): 4%
  Population Mitotic Cells (%): 7%
  Population Normal (%): 99%
  Population Tubulin-Different-Phenotype (%): 4%
  Total Cell Count: 136
[7]
  Population Apoptotic (%): 76%
  Population Fragmented Nuclei (%): 31%
  Population Healthy Nuclei (%): 57%
  Population Hoechst High Intensity Objects (%): 3%
  Population Membrane Permeable-Phenotype (%): 16%
  Population Mitochondria Different-Phenotype (%): 41%
  Population Mitotic Cells (%): 24%
  Population Normal (%): 96%
  Population Pyknosed Nuclei (%): 10%
  Population Tubulin-Different-Phenotype (%): 14%
  Total Cell Count: 244
[8]
  Population Apoptotic (%): 78%
  Population Fragmented Nuclei (%): 19%
  Population Healthy Nuclei (%): 71%
  Population Membrane Permeable-Phenotype (%): 17%
  Population Mitochondria Different-Phenotype (%): 36%
  Population Mitotic Cells (%): 21%
  Population Pyknosed Nuclei (%): 9%
  Population Tubulin-Different-Phenotype (%): 16%
  Total Cell Count: 156
[9]
  Population Apoptotic (%): 87%
  Population Fragmented Nuclei (%): 14%
  Population Healthy Nuclei (%): 77%
  Population Hoechst High Intensity Objects (%): 2%
  Population Membrane Permeable-Phenotype (%): 4%
  Population Mitochondria Different-Phenotype (%): 0%
  Population Mitotic Cells (%): 12%
  Population Normal (%): 97%
  Population Pyknosed Nuclei (%): 7%
  Population Tubulin-Different-Phenotype (%): 2%
  Total Cell Count: 447
[10]
  Population Apoptotic (%): 85%
  Population Fragmented Nuclei (%): 17%
  Population Healthy Nuclei (%): 75%
  Population Hoechst High Intensity Objects (%): 1%
  Population Membrane Permeable-Phenotype (%): 6%
  Population Mitochondria Different-Phenotype (%): 5%
  Population Mitotic Cells (%): 14%
  Population Normal (%): 98%
  Population Tubulin-Different-Phenotype (%): 3%
  Total Cell Count: 187
[11]
  Population Apoptotic (%): 78%
  Population Fragmented Nuclei (%): 31%
  Population Healthy Nuclei (%): 52%
  Population Hoechst High Intensity Objects (%): 4%
  Population Membrane Permeable-Phenotype (%): 16%
  Population Mitochondria Different-Phenotype (%): 17%
  Population Mitotic Cells (%): 21%
  Population Normal (%): 95%
  Population Pyknosed Nuclei (%): 16%
  Population Tubulin-Different-Phenotype (%): 12%
  Total Cell Count: 299
[12]
  Population Apoptotic (%): 81%
  Population Fragmented Nuclei (%): 21%
  Population Healthy Nuclei (%): 67%
  Population Hoechst High Intensity Objects (%): 3%
  Population Membrane Permeable-Phenotype (%): 10%
  Population Mitochondria Different-Phenotype (%): 16%
  Population Mitotic Cells (%): 18%
  Population Normal (%): 96%
  Population Pyknosed Nuclei (%): 11%
  Population Tubulin-Different-Phenotype (%): 9%
  Total Cell Count: 202

— ChEMBL document CHEMBL5058577, “EUbOPEN Chemogenomics Library 2 (Multiplex)” (2022)
